# Sampled rows, rich in hits. Any-hit rate of the full collection: about 2.3%.
# Myeloid diff MLP – compounds promoting myeloid differentiation. calls only at 10 µM. 1% of 360,000 active. ER-HoxA9 myeloid progenitors, lysozyme-GFP differentiation, flow cytometry. AID 624256;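 active = normalized GFP-positive differentiation at or above the plate's own cutoff, the solvent-only control mean plus 3 SD; inconclusive = no clear call, values can overlap the other calls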;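 also: cells exposed to compound for four days before flow analysis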
# Rpn11 block – blocks the human proteasome subunit Rpn11; O00487; human 26S proteasome, Ub4-pepOG fluorescence polarization; 20S core pre-blocked with epoxomicin; inhibition, % at 20 µM; 0.59% of 360,000 active;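 active = inhibition at 20 µM, scaled to each plate's controls, above about 33%, limit read from the data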
# Target sequence (O00487 whole entry, looked up): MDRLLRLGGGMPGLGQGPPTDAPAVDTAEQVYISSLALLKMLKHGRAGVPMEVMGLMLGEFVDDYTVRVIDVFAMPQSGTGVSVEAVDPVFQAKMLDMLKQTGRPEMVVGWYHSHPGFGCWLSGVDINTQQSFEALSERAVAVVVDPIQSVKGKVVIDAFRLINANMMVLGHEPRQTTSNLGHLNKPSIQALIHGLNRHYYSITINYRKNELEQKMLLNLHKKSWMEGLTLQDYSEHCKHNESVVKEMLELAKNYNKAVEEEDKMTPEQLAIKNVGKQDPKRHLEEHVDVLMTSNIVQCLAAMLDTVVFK
# HNF4A DNA FP – change in binding of human HNF4 alpha to DNA; P41235; HNF4a-FITC DNA binding, fluorescence polarization, 1 h; activity change, % at 10 µM; 0.3% of 360,000 active; AID 1224865; in the data active = activity change above about 30%, passing the limit was not always enough
# TPT1 inhibitor – C. albicans TPT1 enzyme inhibition; recombinant caTPT1, FP RNA substrate dephosphorylation; inhibition, % at 5 µM; 0.81% of 300,000 active; AID 1962;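 active = inhibition above the mean of all tested compounds plus 3 SD, set per screening campaign, cut at about 24% in these data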;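 also: plate controls were DMSO alone for no effect and ferristatin control at 100 nM for full effect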
# CSN inh – blocks human CSN-mediated cullin deneddylation; Q92905; Purified CSN, SCF-Nedd8-OG deneddylation, fluorescence polarization; 0.38% of 360,000 active; AID 651999; inhibition, % at 12.5 µM;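 active = pattern-corrected inhibition above about 35%, with an unprinted fluorescence ratio check between 0.5 and 1.5, limit read from the data, passing the limit was not always enough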;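 also: 0% = enzyme with substrate and 100% = substrate without enzyme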
#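 Assay system: purified human Csn5 enzyme expressed in HEK293T cells; Input: 0.24 nM Csn5 enzyme, final concentration; Reagent: 10 nM SCFSkp2-Nedd8OG; Compound dosing: 12.5 µM single point; Times: reaction 90 min, room temperature; Technique: fluorescence polarization readout.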
# caTPT1 confirm – confirmation of Candida albicans TPT1 inhibitors; inhibition, % at 5 µM; recombinant caTPT1, fluorescence polarization, RNase T1 coupled; 74% of 2,400 active; shares compounds with TPT1 inhibitor;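 active = inhibition above the primary screen limit, the mean inhibition of all tested compounds plus 3 SD, cut at about 25% in these data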
# RNase T1 inh – blocks Aspergillus oryzae RNase T1, a TPT1 counter-screen. inhibition, % at 5 µM. AID 2153. 83% of 2,400 active. shares compounds with TPT1 inhibitor. RNase T1 cleavage, fluorescence polarization, 1536-well;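 active = inhibition above the solvent-only control well mean plus 3 SD, limit set per screening run, cut at about 23% in these data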;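 also: plate controls were DMSO wells with enzyme for no effect and wells without RNase T1 for full effect; inhibitors block cleavage so intact labeled substrate keeps polarization high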
# Target sequence (P00651 whole entry, looked up): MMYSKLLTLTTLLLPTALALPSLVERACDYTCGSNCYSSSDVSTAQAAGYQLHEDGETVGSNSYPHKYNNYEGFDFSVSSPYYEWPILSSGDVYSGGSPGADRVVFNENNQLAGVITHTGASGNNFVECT
# The depositor's hits bear a star; i = inactive; ? = inconclusive; . = no result given; + = active, no number.
SMILES,Myeloid diff MLP,Rpn11 block,HNF4A DNA FP,TPT1 inhibitor,CSN inh,caTPT1 confirm,RNase T1 inh
CN(C)c1ccc(/C=C(\C#N)C(=O)c2ccccc2)cc1,i,.,77*,158*,77,162*,150*
Cc1nn(CC(=O)Nc2nnc(C(C)C)s2)c(=O)c2ccccc12,i,-1,2,-2,-5,.,.
COc1cc(CC(=O)Nc2sccc2C(N)=O)cc(OC)c1OC,i,.,34*,76*,17,18,25*
CCCCN1C(=O)C2Cc3c([nH]c4ccccc34)CN2C1=S (stereo unspecified),+,40,-21,25*,14,24,38*
N#Cc1c(N)sc2c1CCN(CCc1ccccc1)C2,i,.,44,75*,27,71*,82*
COC(=O)CCCn1cc(CN2CC(N3CCCC3)CS2(=O)=O)nn1 (stereo unspecified),i,.,2,.,-2,.,.
CCCNS(=O)(=O)c1cccc(C(=O)NNC(=O)c2cc(C)oc2C)c1,i,2,-3,-1,2,.,.
C/C(=N\NC(=O)c1c(C)nc2ccccn12)c1ccc(O)cc1O,i,38,5,35*,3,38*,41*
CC(=O)c1ccc(C(=O)Nc2sc3c(c2C(N)=O)CCN(Cc2ccccc2)C3)cc1,+,.,71,132*,44,140*,141*
Cc1ccc(O)c(C(=O)c2cc(C#N)c(=O)n(-c3nccs3)c2)c1,i,.,35,56*,-104,54*,61*
COc1ccccc1NC(=O)CCNC(=O)c1ccc(C)cc1,i,0,0,.,3,.,.
O=C(N/N=C/c1c(O)ccc2ccccc12)c1ccc(CO)nc1,.,.,42*,82*,29,91*,93*
COc1ccc(CNc2cccnc2Cl)cc1,i,.,0,.,-4,.,.
CCn1c(=O)c(C(=O)CN2c3ccccc3CC2C)c(N)n(Cc2ccccc2)c1=O (stereo unspecified),i,3,0,5,4,.,.
CN1CCN(S(=O)(=O)c2ccc(NC(=O)Cc3ccc([N+](=O)[O-])cc3)cc2)CC1,i,1,-2,1,-1,.,.
CCOc1ccc(NC(=O)c2cccc(NC(=O)c3ccccc3)c2)cc1,i,-1,0,-5,-4,.,.
Cc1ccc(O)c(NC(=O)c2noc3c2CCCCC3)c1,i,-4,-13,25*,2,0,4
O=C(NCCNC(=O)c1ccco1)c1cccc(F)c1,i,0,1,47*,-5,10,12
CC(C)(C)C(=O)c1c(N)[nH]c(C(=O)c2ccccc2)c1-c1ccccc1Br,i,.,5,.,4,.,.
CC(C)NC(=O)c1nc2c(nnn2Cc2cccc(Cl)c2)c(=O)[nH]1,i,-1,4,3,0,.,.
Cc1ccc(C)c(C(=O)Nc2nc3ccccc3[nH]2)c1,i,-8,0,25*,0,9,15
O=C(NCC(O)c1ccc2ccccc2c1)c1c(F)cccc1F (stereo unspecified),i,-4,-2,1,2,.,.
Cc1c(N=N/C(C(=O)Nc2ccccc2)=C(/O)c2ccccc2)c(=O)n(-c2ccccc2)n1C,i,29,22,55*,5,54*,67*
CCC(C)(C(=O)NC1CCCCC1)N(C(=O)Cc1cccs1)c1ccccc1 (stereo unspecified),i,-2,0,68*,1,3,8
CN(C)CCNC(=O)c1c(O)c2c([nH]c1=O)CCCC2,i,-7,0,37*,4,19,25*
SMILES,Myeloid diff MLP,Rpn11 block,HNF4A DNA FP,TPT1 inhibitor,CSN inh,caTPT1 confirm,RNase T1 inh
Cc1sc2nc(COC(=O)c3ccc(N4CCCC4)c([N+](=O)[O-])c3)[nH]c(=O)c2c1C,+,.,28,69*,9,69*,78*
Cc1ccc(N(Cc2ccccc2)C(=O)c2cc(S(=O)(=O)N3CCOCC3)ccc2Cl)cc1,i,18,5,1,-2,.,.
CCOc1cc(/C=C2/C(=O)NN(c3cccc(Cl)c3)C2=O)ccc1O,i,23,2,43*,7,66*,84*
O=C(COC(=O)c1nc(Cl)ccc1Cl)Nc1cccc(S(=O)(=O)N2CCOCC2)c1,i,-2,-2,.,-3,.,.
COCCNC(=O)Cn1nc(-c2ccc(C)cc2)c2ccccc2c1=O,i,-6,5,-2,2,.,.
COc1ccccc1C1C2=C(N=C3SCC(=O)N31)c1ccccc1CC2 (stereo unspecified),i,-8,-1,-2,0,.,.
N#Cc1c(-c2ccccc2)nc(SCC(=O)N(c2ccccc2)c2ccccc2)[nH]c1=O,i,-5,4,34*,4,11,18
CN1CCS/C1=C\C=C1/SC(=S)N(CC(=O)O)C1=O,i,.,154,.,-71,.,.
N=c1oc2cc(O)ccc2cc1C(=O)Nc1ccccn1,.,.,.,29*,.,-19,-6
COc1nc(N/N=C/c2ccc(-c3ccccc3[N+](=O)[O-])o2)nc(N2CCOCC2)n1,i,0,-1,3,-5,.,.
c1ccc(C2Oc3ccccc3C3CC(c4cccs4)=NN32)cc1 (stereo unspecified),i,.,20,49*,15,57*,69*
COC1=CC(C)C2CC3OC(O)CC4C(C)=C(OC)C(=O)C(C2(C)C1=O)C34C (stereo unspecified),i,4,-2,.,-3,.,.
Cc1cccc(C)c1NC(=O)C1(C)CSCC(=O)N1CCc1c[nH]c2ccccc12 (stereo unspecified),i,.,2,.,0,.,.
CN1/C(=C\C(=O)COC(=O)c2ccco2)C(C)(C)c2ccccc21,i,12,3,5,2,.,.
COc1cccc(N2CC(C(=O)Nc3nnc(SCC(=O)c4ccccc4)s3)CC2=O)c1 (stereo unspecified),i,8,2,2,-5,.,.
NC(=O)c1c(NC(=O)C2COc3ccccc3O2)sc2c1CCN(Cc1ccccc1)C2 (stereo unspecified),i,.,57,67*,29,70*,85*
CCc1ccc(/C=C/C(=O)c2cc(Br)ccc(=O)c2O)cc1,i,0,-1,25*,25,25*,33*
O=C1CC(N2CCN(S(=O)(=O)c3ccc(Cl)cc3)CC2)C(=O)N1CCc1ccccc1 (stereo unspecified),i,-2,-1,-1,-3,.,.
COC(=O)/C(C#N)=C/c1ccc(OC(=O)c2ccccn2)cc1,i,.,45*,27*,5,19,26*
CCCN(C)C1CN(Cc2cn(Cc3ccccc3)nn2)S(=O)(=O)C1 (stereo unspecified),i,.,2,.,-7,.,.

# Assay outcomes: PubChem BioAssay, several laboratories
